# Screening results (PubChem BioAssay)
# SIAE primary = human SIAE inhibitors, primary screen, biochemical, fluorescence polarization, FP-Rh probe, 1536-well HTS; Sialate O-acetylesterase (Homo sapiens), Q9HAT2; inhibition, % at 9.66 µM; SIAE FP-Rh probe binding; actives 0.69% (n = 370,000); AID 1053197, 2014;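 active means inhibition above a cutoff: mean of compounds within the control limits plus 3 SD of those, cut at about 17% in these data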;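 further: 0% = plate median of compound wells and 100% = probe without SIAE protein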
# Fam108B counter = mouse Fam108B serine hydrolase inhibitors, primary screen, counter-screen for RBBP9 inhibitor project, biochemical, fluorescence polarization | recombinant Fam108B, FP-Rh probe fluorescence polarization | inhibition, % at 9.51 µM | actives 0.33% (n = 300,000);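 active means inhibition above the screen mean inhibition plus 3 SD, computed separately per campaign, cut at about 18% in these data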;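 further: inhibitors lower polarization as less probe binds the enzyme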
# mABHD4 FP = ABHD4 inhibitors, primary screen, biochemical, fluorescence polarization, mouse. (Lyso)-N-acylphosphatidylethanolamine lipase (Mus musculus), Q8VD66. purified mABHD4, FP-Rh probe fluorescence polarization. inhibition, % at 8.92 µM. actives 0.54% (n = 370,000);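 active means inhibition exceeding the mean over every tested compound plus 3 SD, cut at about 30% in these data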;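 further: 0% = plate median of compound wells and 100% = S159A mutant with DMSO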
#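 Test system: mABHD4 protein | Buffer or medium: HEPES pH 7.0 buffer, 150 mM NaCl, 0.01% Pluronic F-127 | Probe or stimulus: FP-Rh fluorescent activity-based probe, added after compound pre-incubation | Timing: Pre-incubation 45 min, probe exposure 60 min, at 25 °C | Technique: Fluorescence polarization, excitation 525 nm, emission 598 nm, BODIPY TMR filters | Repeats: Single well per compound (singlicate)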
# PME-1 inh = PME-1 inhibitors via competitive probe labeling, primary screen, biochemical, fluorescence polarization, FP-Rh probe, HTS | Protein phosphatase methylesterase 1 (Homo sapiens), Q9Y570 | recombinant PME-1 | inhibition, % at 5.9 µM | actives 0.53% (n = 320,000) | AID 2130, 2009;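 active means inhibition above the campaign mean of all compounds plus 3 SD, cut at about 26% in these data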;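 further: competitive labeling of PME-1 active site by serine hydrolase directed probe; 0% = PME-1 with DMSO and 100% = wells lacking PME-1 enzyme; inhibitors block probe labeling so polarization falls and inhibition rises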
# HTRA1 inh = HTRA1 serine protease inhibitors, primary screen, biochemical, fluorescence polarization, HTS; actives 0.5% (n = 340,000); Q92743; inhibition, % at 5.96 µM; recombinant HTRA1, FP-rhodamine activity-based probe; AID 504803, 2011; in the data active means inhibition above about 36%;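 further: 0% = enzyme with DMSO and 100% = wells lacking enzyme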
# Target sequence (Q92743 whole entry, looked up): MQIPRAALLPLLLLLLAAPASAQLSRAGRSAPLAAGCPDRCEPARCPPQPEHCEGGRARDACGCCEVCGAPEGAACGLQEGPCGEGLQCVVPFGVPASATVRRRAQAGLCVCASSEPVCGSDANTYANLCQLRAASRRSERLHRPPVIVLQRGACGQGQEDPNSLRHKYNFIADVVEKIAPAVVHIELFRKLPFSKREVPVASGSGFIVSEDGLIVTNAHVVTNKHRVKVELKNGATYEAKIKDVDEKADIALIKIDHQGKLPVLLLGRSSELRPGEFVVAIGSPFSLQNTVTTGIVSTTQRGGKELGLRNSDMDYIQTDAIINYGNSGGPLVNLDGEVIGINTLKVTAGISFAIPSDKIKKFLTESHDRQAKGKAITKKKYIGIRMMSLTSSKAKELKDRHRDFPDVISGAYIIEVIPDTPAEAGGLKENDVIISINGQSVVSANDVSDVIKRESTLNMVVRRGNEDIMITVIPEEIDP
# TCR-CD3 inh = inhibitors of human TCR-CD3 interaction, primary screen, biochemical, fluorescence, TAMRA-labeled TCR probe; T-cell receptor (TCR); inhibition, % at 9.4 µM; actives 0.37% (n = 360,000); AID 651800, 2012; in the data active means inhibition above about 19%;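 further: recombinant mutant TCR 2C K166C tagged with TAMRA read by polarization; 0% = receptor in buffer alone and 100% = receptor with positive control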
# SIAE inh conf = human SIAE inhibitors, retest, confirmation, biochemical, fluorescence polarization, FP-Rh probe, triplicate; actives 13% (n = 2,300); shares compounds with SIAE primary; AID 1117263, 2014; SIAE FP-Rh activity-based probe; inhibition, % at 9.66 µM;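 active means mean inhibition of the replicates above the hit cutoff set in the primary screen, cut at about 17% in these data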;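 further: 0% = SIAE with DMSO and probe and 100% = probe without SIAE; inhibitors lower polarization as more probe stays unbound to SIAE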
# * hit, by the source's call; nt = no result given. Most compounds without a hit are left out; they make up all but 1.8% or so of the library.
SMILES,SIAE primary,Fam108B counter,mABHD4 FP,PME-1 inh,HTRA1 inh,TCR-CD3 inh,SIAE inh conf
CN1CCN(S(=O)(=O)c2ccc(NC(=O)Nc3cccc(Cl)c3)cc2)CC1,-21,-22,-21,-6,-26,1,nt
CCOC(=O)C1=C(O)/C(=C/c2ccc(CNC(=O)C(=O)Nc3ccc(C)cc3)o2)N=C1C,9,7,29,3,32,-7,nt
COc1ccc(N(CC(=O)NC2CCCCC2C)S(=O)(=O)c2c(C)nn(C)c2C)cc1 (configuration not stated),-1,3,7,1,-3,5,nt
O=S(=O)(c1ccc(CN2CCOCCOCCN(Cc3ccc(S(=O)(=O)C(F)(F)F)cc3)CCOCC2)cc1)C(F)(F)F,0,nt,5,nt,nt,nt,nt
CCN(CC)S(=O)(=O)c1cccc(C(=O)N/N=C/c2cccc(O)c2O)c1,27*,0,16,14,14,9,-7
O=C(O)c1cccc(-n2c(/C=C/c3cccc([N+](=O)[O-])c3)nc3ccccc3c2=O)c1,-4,2,5,0,-4,4,nt
C[C@@H]1CCCCO[C@@H](CN(C)Cc2ccc(C(F)(F)F)cc2)[C@@H](C)CN([C@H](C)CO)C(=O)c2cc(N(C)C)ccc2O1,22*,nt,13,nt,4,0,6
c1ccc([C@H]2CNCCN2CCc2cccc3ccccc23)cc1,23*,nt,13,nt,-3,0,4
NC(Cc1ccc(C(F)(F)F)cc1)c1csc(NC(=O)Nc2ccccc2Cl)n1 (configuration not stated),20*,nt,2,nt,nt,1,21*
COc1ccc(C2=Nn3c(nnc3-c3ccccc3OC)SC2)cc1OCC1CC1,29*,nt,4,nt,-3,16,27*
CC1CCC(C(C)C)C(OCC(O)CNC(C)(C)C)C1 (configuration not stated),-2,-1,-3,-1,-10,-1,nt
COCCn1c(N)c(C#N)c2nc3ccccc3nc21,19*,2,4,-1,-2,1,6
O=C1CC(c2ccc(F)cc2)C(n2cncn2)C(O)=C1C1NCCc2ccccc21 (configuration not stated),26*,-5,0,-3,0,5,4
C=C(C)c1cccc(C(C)(C)NC(=O)Nc2ccc3[nH]c(=O)[nH]c3c2)c1,19*,1,3,4,5,1,3
CCc1ccccc1NC(=O)CN(C)C(=O)CSc1nn(-c2ccc(F)cc2)c(=S)s1,18*,-4,-11,10,-9,-1,0
Cc1cccc(C=Nc2ccc3c(c2)oc2ccccc23)c1O,5,5,4,4,6,5,nt
CO[C@H]([C@H](C)/C=C/N(C)C=O)[C@@H](C)C(=O)CC[C@H](C)[C@H](O)[C@H](C)[C@H]1OC(=O)/C=C/C(C)=C/C[C@H](O)C[C@@H]2C=CC[C@@H](C[C@H](OC)[C@@H](C)[C@@H](OC)C[C@@H](OC)[C@@H]1C)O2,2,nt,6,nt,nt,nt,nt
O=C(COC(=O)c1ccccc1O)Nc1ccc(N2CCOCC2)cc1,17*,nt,-4,1,12,-3,-1
COC(=O)/C(=C\c1c[nH]c2ccccc12)NC(C)=O,-2,0,1,4,-3,6,nt
Cn1c(=N)n(CC(=O)c2ccccc2)c2ccccc21,6,0,1,1,nt,8,nt
CCn1c(SCC(=O)Nc2ccc(OC)c(OC)c2)nc2c(c1=O)SCC2,19*,3,6,5,4,-4,-1
O=C(CCNC(=O)c1ccco1)Nc1ccc(OC(F)F)c(Cl)c1,41*,0,-4,-2,-8,6,0
c1cc2c3c(cccc3c1)NC1(CCCCC1)N2,30*,3,-1,-3,32,3,9
CCOc1ccccc1OCCC(=O)NNC(=O)Cn1nc(C)cc1C,17*,0,6,3,3,1,4
C[C@H](O)[C@@H]1CN2CCc3ccc(N4CCOCC4)cc3[C@@H]2C[C@@H]1N(C)CC1CCCCC1,3,nt,8,nt,nt,nt,nt
SMILES,SIAE primary,Fam108B counter,mABHD4 FP,PME-1 inh,HTRA1 inh,TCR-CD3 inh,SIAE inh conf
COc1cc(/C=N/Nc2nc3ccccc3[nH]2)ccc1O,18*,8,22,-50,14,2,0
O=C(NC1CCCCN(Cc2ccc(Cl)cc2)C1=O)c1ccccc1-c1ccc(Cl)c(Cl)c1 (configuration not stated),2,nt,3,nt,nt,nt,nt
COC(=O)c1cccc(NC(=O)Nc2ccc(Cl)cc2)c1,19*,-1,-18,-27,nt,6,-1
O=C(N[C@H](Cc1ccccc1)C(=O)N1CCN(C(=O)N2CCOCC2)CC1)[C@H]1O[C@@H](n2ccc(=O)[nH]c2=O)[C@H](O)[C@@H]1O,-6,nt,3,nt,nt,4,nt
CC1(C)CC(=O)c2cc(N=C/C(C(=O)c3ccccc3)=C(\O)c3ccccc3)c(=O)oc2C1,17*,4,3,1,8,6,1
CC(C)N1CC2(CC(c3ccccc3F)=NO2)CN1C(=O)c1ccc(C(C)(C)C)cc1 (configuration not stated),-2,nt,6,nt,-25,-9,nt
CCOc1cc(N2CCOCC2)c(OCC)cc1NC(=O)c1ccc(NC(C)=O)cc1,23*,-2,2,3,2,-2,3
NC1=CC(=O)C(=O)c2ccccc21,-5,nt,25,nt,10,4,nt
COC(=O)C1CN(CCc2ccccc2)CCS(=O)(=O)N1Cc1ccc(C)cc1 (configuration not stated),0,nt,6,nt,nt,nt,nt
CC1(c2ccccc2)NC(=O)N(CC(=O)Nc2ccc(N3CCOCC3)cc2)C1=O (configuration not stated),19*,nt,-2,nt,4,2,5
CCOC(=O)C(NC(=O)Nc1ncccn1)(Oc1ccccc1)C(F)(F)F (configuration not stated),24*,1,5,-4,3,-1,3
C=CCN(CC#Cc1ccc(C(F)(F)F)cc1)Cc1ccc(OC)cc1OC,-5,nt,-1,nt,nt,nt,nt
COc1c(O)cc2oc(-c3ccc(O)cc3)cc(=O)c2c1O,3,0,11,0,-2,4,nt
COCCCNC1=C(Cl)C(=O)c2ccccc2C1=O,-4,2,3,3,8,7,nt
